Each block holds one molecule with its values, some of them ahead of it.
How the values were obtained:
[1] = target: Cyclin-dependent kinase 9 (Homo sapiens, UniProt P50750); test: Inhibition of CDK9 in human HCT116 cells assessed as phosphor-ser2 level of RNA polymerase 2 after 16 hrs by high content cellular assay; type: cell-based, HCT-116
[2] = target: Cyclin-dependent kinase 2 (Homo sapiens, UniProt P24941); test: Inhibition of CDK2/cyclin A by IMAP florescence polarization assay
[3] = Clearance in CD1 mouse at 5 mg/kg, iv; type: ADME, organism-based; parameters: dose 5 mg/kg, route intravenous; details: in vivo
Outline: (§1)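 Single IV tail-vein dose of 5 mg/kg at 5 mL/kg in 2.1 mM tartaric acid, pH 4.0, to female CD-1 mice aged 6–8 weeks, 3 per timepoint. Blood taken by cardiac puncture after euthanasia at 0.083–8 h into K2-EDTA, and plasma analysed by LC–MS/MS (LLOD 1 ng/mL). PK parameters were estimated from mean concentrations per timepoint.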

[4] = Half life in CD1 mouse at 30 mg/kg, po; type: ADME, organism-based; parameters: dose 30 mg/kg, route oral; details: in vivo
Outline: (§2)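 Female CD-1 mice, 6–8 weeks old, 3 mice per timepoint. Single oral gavage dose of 10, 30 or 45 mg/kg at 10 mL/kg in 2.1 mM tartaric acid, pH 4.0. Terminal cardiac-puncture blood taken at 0.25–8 h into K2-EDTA and spun to plasma. Plasma read by LC–MS/MS (LLOD 1 ng/mL). Concentrations were averaged per timepoint before PK estimation.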

[5] = Efflux ratio of permeability from basolateral to apical side to apical to basolateral side in MDCK2 cells at 2 uM after 3 hrs; type: ADME, cell-based, Canis lupus familiaris, MDCK-II; details: dog, MDCK
Outline: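 MDCK II cells grown in DMEM with 10% FBS and antibiotics, seeded 50,000 cells/well on transwells and cultured 5 days; monolayers PBS-washed. Compound at 2 μM in DMEM added to apical or basolateral side; both compartments sampled after 3 h at 37 °C in humidified CO₂. Quantified by LC–MS/MS with verapamil internal standard; Papp calculated per direction.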

[6] = Metabolic stability in mouse liver microsomes at 1 uM after 60 mins; type: ADME, Microsome; details: read-out: Stability
Outline: (§3)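 Liver microsomes at 0.5 mg/mL protein in 100 mM sodium phosphate, pH 7.4, with 3.3 mM MgCl2, pre-equilibrated 10 min at 37 °C. Reaction started with 1 mM NADPH. Aliquots taken at 0, 30 and 60 min and quenched in acetonitrile with internal standard, then centrifuged and analysed by LC–MS/MS. Lidocaine and dextromethorphan served as positive controls.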

[7] = Metabolic stability in human liver microsomes at 1 uM after 30 mins; type: ADME, Microsome; details: read-out: Stability; outline: as §3
[8] = Inhibition of CDK6/cyclin D by IMAP florescence polarization assay
Outline: (§4)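 IMAP fluorescence polarization kinase assay measuring phosphorylation of a fluorescein-labeled substrate. Run in IMAP tween reaction buffer with 1 mM DTT and sodium vanadate.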

[9] = Cmax in CD1 mouse at 5 mg/kg, iv; type: ADME, organism-based; parameters: dose 5 mg/kg, route intravenous; details: in vivo; outline: as §1
[10] = Volume of distribution at steady state in CD1 mouse at 5 mg/kg, iv; type: ADME, organism-based; parameters: dose 5 mg/kg, route intravenous; details: in vivo, read-out: Vdss; outline: as §1
[11] = Bioavailability in CD1 mouse at 45 mg/kg, po; type: ADME, organism-based; details: in vivo; outline: as §2
[12] = Bioavailability in CD1 mouse at 30 mg/kg, po; type: ADME, organism-based; details: in vivo; outline: as §2
[13] = Bioavailability in CD1 mouse at 10 mg/kg, po; type: ADME, organism-based; details: in vivo; outline: as §2
[14] = target: Cyclin-dependent kinase 7/ cyclin H (Homo sapiens, UniProt P50613); test: Inhibition of CDK7/cyclinH by Upstate enzymatic assay
Chain of Cyclin-dependent kinase 7/ cyclin H (P51946 whole entry): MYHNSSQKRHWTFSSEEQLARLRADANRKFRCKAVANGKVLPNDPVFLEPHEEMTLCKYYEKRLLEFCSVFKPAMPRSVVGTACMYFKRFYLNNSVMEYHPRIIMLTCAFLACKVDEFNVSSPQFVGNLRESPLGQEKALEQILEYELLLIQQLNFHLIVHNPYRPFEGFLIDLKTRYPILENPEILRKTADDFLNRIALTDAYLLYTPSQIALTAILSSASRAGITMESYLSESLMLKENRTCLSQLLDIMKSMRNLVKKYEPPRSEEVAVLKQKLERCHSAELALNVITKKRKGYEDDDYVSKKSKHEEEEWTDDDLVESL
Chain of Cyclin-dependent kinase 7/ cyclin H (P50613 whole entry): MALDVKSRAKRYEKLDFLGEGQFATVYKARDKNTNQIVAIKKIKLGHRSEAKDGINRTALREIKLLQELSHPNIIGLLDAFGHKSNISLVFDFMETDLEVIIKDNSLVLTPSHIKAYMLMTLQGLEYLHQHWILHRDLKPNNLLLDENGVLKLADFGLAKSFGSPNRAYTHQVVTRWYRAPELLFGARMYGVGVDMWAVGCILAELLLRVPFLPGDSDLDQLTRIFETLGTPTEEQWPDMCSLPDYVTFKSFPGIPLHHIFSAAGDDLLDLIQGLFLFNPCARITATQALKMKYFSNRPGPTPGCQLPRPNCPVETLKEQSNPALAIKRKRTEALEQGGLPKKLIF

[15] = AUC in CD1 mouse at 45 mg/kg, po; type: ADME, organism-based; parameters: dose 45 mg/kg, route oral; details: plasma; outline: as §2
[16] = Cmax in CD1 mouse at 30 mg/kg, po; type: ADME, organism-based; parameters: dose 30 mg/kg, route oral; details: in vivo; outline: as §2
[17] = Cmax in CD1 mouse at 45 mg/kg, po; type: ADME, organism-based; parameters: dose 45 mg/kg, route oral; details: in vivo; outline: as §2
[18] = target: Cyclin-dependent kinase 1/cyclin B1 (Homo sapiens, UniProt P06493); test: Inhibition of CDK1/cyclin B by IMAP florescence polarization assay; type: protein-complex assay; outline: as §4
Chain of Cyclin-dependent kinase 1/cyclin B1 (P06493 whole entry): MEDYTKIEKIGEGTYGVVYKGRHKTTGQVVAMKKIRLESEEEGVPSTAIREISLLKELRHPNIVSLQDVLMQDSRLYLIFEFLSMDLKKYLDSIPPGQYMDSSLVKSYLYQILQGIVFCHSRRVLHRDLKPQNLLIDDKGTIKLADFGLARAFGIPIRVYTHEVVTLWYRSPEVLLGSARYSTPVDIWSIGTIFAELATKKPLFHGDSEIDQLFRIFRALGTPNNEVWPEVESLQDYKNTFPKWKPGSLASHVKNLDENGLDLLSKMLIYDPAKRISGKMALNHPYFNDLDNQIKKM
Chain of Cyclin-dependent kinase 1/cyclin B1 (P14635 whole entry, further chain): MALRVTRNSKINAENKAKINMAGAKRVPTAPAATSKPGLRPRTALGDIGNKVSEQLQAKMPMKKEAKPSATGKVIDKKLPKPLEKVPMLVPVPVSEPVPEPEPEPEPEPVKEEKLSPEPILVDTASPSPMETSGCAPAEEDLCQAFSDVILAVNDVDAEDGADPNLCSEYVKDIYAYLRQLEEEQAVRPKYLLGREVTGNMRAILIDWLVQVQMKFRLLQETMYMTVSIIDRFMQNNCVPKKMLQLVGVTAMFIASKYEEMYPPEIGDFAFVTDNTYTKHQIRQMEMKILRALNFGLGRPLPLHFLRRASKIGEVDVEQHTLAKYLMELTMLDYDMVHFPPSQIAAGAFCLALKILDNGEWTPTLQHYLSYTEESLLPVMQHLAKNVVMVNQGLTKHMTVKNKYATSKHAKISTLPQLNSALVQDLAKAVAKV

[19] = AUC in CD1 mouse at 5 mg/kg, iv; type: ADME, organism-based; parameters: dose 5 mg/kg, route intravenous; details: plasma; outline: as §1
[20] = Half life in CD1 mouse at 10 mg/kg, po; type: ADME, organism-based; parameters: dose 10 mg/kg, route oral; details: in vivo; outline: as §2
[21] = Half life in CD1 mouse at 45 mg/kg, po; type: ADME, organism-based; parameters: dose 45 mg/kg, route oral; details: in vivo; outline: as §2
[22] = AUC in CD1 mouse at 30 mg/kg, po; type: ADME, organism-based; parameters: dose 30 mg/kg, route oral; details: plasma; outline: as §2
[23] = AUC in CD1 mouse at 10 mg/kg, po; type: ADME, organism-based; parameters: dose 10 mg/kg, route oral; details: plasma; outline: as §2
[24] = Half life in CD1 mouse at 5 mg/kg, iv; type: ADME, organism-based; parameters: dose 5 mg/kg, route intravenous; details: in vivo; outline: as §1
[25] = Metabolic stability in human liver microsomes at 1 uM after 60 mins; type: ADME, Microsome; details: read-out: Stability; outline: as §3
[26] = Cmax in CD1 mouse at 10 mg/kg, po; type: ADME, organism-based; parameters: dose 10 mg/kg, route oral; details: in vivo; outline: as §2
[27] = Metabolic stability in mouse liver microsomes at 1 uM after 30 mins; type: ADME, Microsome; details: read-out: Stability; outline: as §3
[28] = target: CDK9/cyclin T1 (Homo sapiens, UniProt P50750); test: Inhibition of CDK9/cyclinT by IMAP florescence polarization assay; outline: as §4
Chain of CDK9/cyclin T1 (O60563 whole entry): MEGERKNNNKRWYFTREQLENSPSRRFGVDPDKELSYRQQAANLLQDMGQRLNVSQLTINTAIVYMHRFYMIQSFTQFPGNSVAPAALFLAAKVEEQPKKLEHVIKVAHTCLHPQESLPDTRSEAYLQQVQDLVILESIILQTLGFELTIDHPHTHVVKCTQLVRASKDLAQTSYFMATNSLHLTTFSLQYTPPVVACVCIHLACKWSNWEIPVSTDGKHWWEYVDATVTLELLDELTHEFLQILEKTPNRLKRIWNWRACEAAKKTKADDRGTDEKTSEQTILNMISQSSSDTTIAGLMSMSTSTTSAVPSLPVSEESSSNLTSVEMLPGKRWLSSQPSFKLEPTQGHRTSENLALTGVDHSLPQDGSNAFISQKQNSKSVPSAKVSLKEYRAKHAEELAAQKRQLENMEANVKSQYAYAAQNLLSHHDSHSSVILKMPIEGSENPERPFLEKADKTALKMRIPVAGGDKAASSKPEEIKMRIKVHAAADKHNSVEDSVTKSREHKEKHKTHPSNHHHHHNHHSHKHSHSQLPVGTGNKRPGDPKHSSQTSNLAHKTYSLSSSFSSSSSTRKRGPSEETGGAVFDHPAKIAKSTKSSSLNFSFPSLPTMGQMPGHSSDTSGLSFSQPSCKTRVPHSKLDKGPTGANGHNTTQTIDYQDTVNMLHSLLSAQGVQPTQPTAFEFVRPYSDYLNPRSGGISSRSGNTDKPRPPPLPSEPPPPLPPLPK
Chain of CDK9/cyclin T1 (P50750 whole entry): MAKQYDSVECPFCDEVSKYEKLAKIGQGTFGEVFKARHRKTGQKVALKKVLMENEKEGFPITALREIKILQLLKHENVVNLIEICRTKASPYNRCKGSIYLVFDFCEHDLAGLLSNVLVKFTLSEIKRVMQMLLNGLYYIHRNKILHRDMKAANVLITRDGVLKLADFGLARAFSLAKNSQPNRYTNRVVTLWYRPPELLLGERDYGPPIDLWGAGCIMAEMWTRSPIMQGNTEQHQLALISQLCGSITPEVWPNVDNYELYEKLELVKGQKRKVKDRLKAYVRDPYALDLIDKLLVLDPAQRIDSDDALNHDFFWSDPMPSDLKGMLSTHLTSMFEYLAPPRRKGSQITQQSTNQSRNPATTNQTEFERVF

Chain of Cyclin-dependent kinase 9 (P50750 whole entry): as above

IC50 [1]: 3.5 µM
IC50 [2]: 7 nM
Compound: CC(C)(C)c1cnc(CSc2cnc(N[C@H]3CC[C@H](O)CC3)s2)o1

IC50 [1]: > 10 µM
IC50 [2]: 28 nM
Compound: CC(C)(C)c1cnc(CSc2cnc(NC3CCCC(O)C3)s2)o1 (stereo not given)

IC50 [1]: > 10 µM
IC50 [2]: 168 nM
Compound: CC(C)(C)c1cnc(CSc2cnc(NCC3CCCCC3)s2)o1

clearance [3]: 72 mL/min/kg
half-life [4]: 72 min
efflux ratio at 3 h, 2 µM [5]: 9.4
remaining at 1 h, 1 µM [6]: 77%
remaining at 0.5 h, 1 µM [7]: 64%
IC50 [8]: > 2000 nM
Cmax [9]: 1660 ng/mL
Vd [10]: 6 L/kg
IC50 [1]: 0.355 µM
bioavailability [11]: 100%
bioavailability [12]: 92%
bioavailability [13]: 62%
IC50 [14]: 105 nM
AUC [15]: 10700 ng·h/mL
Cmax [16]: 2390 ng/mL
Cmax [17]: 4600 ng/mL
IC50 [18]: 763 nM
IC50 [2]: 20 nM
AUC [19]: 1160 ng·h/mL
half-life [20]: 90 min
half-life [21]: 72 min
AUC [22]: 6390 ng·h/mL
AUC [23]: 1430 ng·h/mL
half-life [24]: 114 min
remaining at 1 h, 1 µM [25]: 53%
Cmax [26]: 411 ng/mL
remaining at 0.5 h, 1 µM [27]: 76%
IC50 [28]: 97 nM
Compound: CC(C)(C)c1cnc(CSc2cnc(N[C@H]3CC[C@H](N)CC3)s2)o1

IC50 [1]: > 10 µM
IC50 [2]: 503 nM
Compound: CC(C)(C)c1cnc(CSc2cnc(N[C@H]3CC[C@@H](N)CC3)s2)o1

IC50 [1]: > 10 µM
IC50 [2]: 9 nM
Compound: CC(C)(C)c1cnc(CSc2cnc(NC3CCCCC3)s2)o1

IC50 [1]: > 10 µM
IC50 [2]: 158 nM
Compound: CC(C)(C)c1cnc(CSc2cnc(NC3CCCC(N)C3)s2)o1 (stereo not given)

IC50 [1]: > 10 µM
IC50 [2]: 690 nM
Compound: CC(C)(C)c1cnc(CSc2cnc(N)s2)o1

IC50 [1]: > 10 µM
IC50 [2]: 538 nM
Compound: CC(C)(C)c1cnc(CSc2cnc(NC3CCNCC3)s2)o1

IC50 [1]: > 10 µM
IC50 [2]: 229 nM
Compound: CC(C)(C)c1cnc(CSc2cnc(NCC3CCNCC3)s2)o1

clearance [3]: 55 mL/min/kg
Cmax [9]: 2230 ng/mL
Vd [10]: 3 L/kg
bioavailability [13]: 14%
AUC [19]: 1510 ng·h/mL
half-life [20]: 30 min
AUC [23]: 434 ng·h/mL
half-life [24]: 36 min
Cmax [26]: 275 ng/mL
Compound: CC(C)(C)c1cnc(CSc2cnc(NC(=O)C3CCNCC3)s2)o1 [BMS-387032]

Reference: ChEMBL document CHEMBL1143434, “A diaminocyclohexyl analog of SNS-032 with improved permeability and bioavailability properties” (Bioorg Med Chem Lett, 2008)
